Measured values taken from ChEMBL document CHEMBL2321845, “Discovery of 4-Aryl-2-benzoyl-imidazoles as tubulin polymerization inhibitor with potent antiproliferative properties” (J Med Chem, 2013).

What was measured:
LNCaP = test: Cytotoxicity against human LNCAP cells assessed as growth inhibition after 96 hrs by SRB assay; assay type: functional, cell-based
Procedure, shortened: (§1)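 Plated at 1000–5000 cells/well depending on growth rate and treated with graded compound concentrations for 96 h, three to five replicates. Cell number was measured by SRB: 10% TCA fixation, 0.4% SRB staining, absorbance at 540 nm. IC50 relative to untreated control came from a nonlinear regression fit.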

PC-3 [1] = test: Cytotoxicity against human PC3 cells assessed as growth inhibition after 96 hrs by SRB assay; assay type: functional, cell-based; settings: PC-3, 96 h; procedure, shortened: as §1
PPC-1 = test: Cytotoxicity against human PPC1 cells assessed as growth inhibition after 96 hrs by SRB assay; assay type: functional, cell-based; settings: PPC-1, 96 h; procedure, shortened: as §1
DU-145 = test: Cytotoxicity against human DU145 cells assessed as growth inhibition after 96 hrs by SRB assay; assay type: functional, cell-based; settings: Homo sapiens, DU-145, 96 h
A-375 = test: Cytotoxicity against human A375 cells assessed as growth inhibition after 48 hrs by SRB assay; assay type: functional, cell-based; settings: A-375, 48 h
Procedure, shortened: (§2)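 Melanoma cells from ATCC, grown in DMEM with 10% FBS at 37°C under 5% CO2. Seeded at 1000–5000 cells/well according to growth rate and exposed to a range of compound concentrations for 48 h, in three to five replicates. Cells were fixed with 10% TCA, stained with 0.4% SRB and read at 540 nm.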

MDA-MB-435 = test: Cytotoxicity against human MDA-MB-435 cells assessed as growth inhibition after 48 hrs by SRB assay; assay type: functional, cell-based; settings: MDA-MB-435, 48 h
[2] = Cytotoxicity against human MDA-MB-435/LCC6MDR1 cells assessed as growth inhibition after 48 hrs by SRB assay; assay type: functional, cell-based, MDA-MB-435/LCC6 MDR1; settings: Homo sapiens, MDA-MB-435/LCC6 MDR1, 48 h
[3] = Cytotoxicity against human WM164 cells assessed as growth inhibition after 48 hrs by SRB assay; assay type: functional, cell-based; settings: WM164, 48 h
Procedure, shortened: as §2, with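 “nm. IC50 (50% growth inhibition versus untreated control) was taken from nonlinear regression of % survival against concentration.” for “nm.”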

PC-3 [4] = test: Cell cycle arrest in human PC3 cells assessed as accumulation at G2/M phase after 24 hrs by propidium iodide staining based FACS analysis (reference value: 18%); assay type: functional

Structure (SMILES)	IC50 (LNCaP) [µM]	IC50 (PC-3 [1]) [µM]	IC50 (PPC-1) [µM]	IC50 (DU-145) [µM]	IC50 (A-375) [µM]	IC50 (MDA-MB-435) [µM]	IC50 [2] [µM]	IC50 [3] [µM]	Activity (PC-3 [4])	Activity (PC-3 [4]; record 2)
CCCn1cc(-c2ccccc2)nc1C(=O)c1cc(OC)c(OC)c(OC)c1	0.049	0.026	0.01	0.072	0.042	0.037	0.044	0.014	–	–
O=C(c1ccc(Br)cc1)c1nc(-c2ccc(Br)cc2)c[nH]1	16.9	18.9	13.2	25.5	25	14.4	17.8	26.3	–	–
COc1cc(C(=O)c2nc(-c3ccc(O)cc3)c[nH]2)cc(OC)c1OC	0.219	0.155	0.122	0.518	0.487	0.669	0.455	0.549	–	–
COc1ccc(C(=O)c2nc(-c3ccc(OC)cc3)c[nH]2)cc1	6.42	23.4	38.1	9.84	> 50	> 50	> 50	> 50	–	–
CCc1ccc(-c2nc(C(=O)c3cc(OC)c(OC)c(OC)c3)c[nH]2)cc1	–	0.013	0.015	0.025	0.014	0.025	0.027	–	Dose-dependent effect	<=70%
COc1cc(-c2c[nH]c(C(=O)c3ccc(Br)cc3)n2)cc(OC)c1OC	0.131	0.371	0.106	0.429	0.136	0.186	0.161	0.177	–	–
O=C(c1ccc(F)cc1)c1nc(-c2ccc(F)cc2)c[nH]1	> 50	> 50	> 50	> 50	> 50	> 50	> 50	> 50	–	–
O=C(c1ccc(C(F)(F)F)cc1)c1nc(-c2ccc(C(F)(F)F)cc2)c[nH]1	> 50	> 50	> 50	> 50	> 50	> 50	26.5	> 50	–	–
COc1cc(C(=O)c2c[nH]c(-c3ccc(C(C)C)cc3)n2)cc(OC)c1OC	0.171	0.136	0.173	0.482	–	0.312	0.25	–	–	–
CCCc1[nH]c(C(=O)c2cc(OC)c(OC)c(OC)c2)nc1-c1ccccc1	3.09	12.4	11.4	16.4	37	30.5	14.3	19.6	–	–
COc1cc(C(=O)c2c[nH]c(-c3ccc(C(C)(C)C)cc3)n2)cc(OC)c1OC	0.423	0.436	0.294	1.7	–	3.69	3.07	–	–	–
COc1cc(C(=O)c2nc(-c3ccccc3)cn2C2CCCC2)cc(OC)c1OC	0.051	0.056	0.063	0.167	0.135	0.134	0.161	0.056	–	–
COc1cc(C(=O)c2nc(-c3ccc(Cl)cc3)c[nH]2)cc(OC)c1OC	0.022	0.064	0.051	0.125	0.051	0.106	0.075	0.063	–	–
COc1ccc(C(=O)c2nc(-c3cc(OC)c(OC)c(OC)c3)c[nH]2)cc1	0.708	10.4	5.69	> 50	35.4	11	11.4	36	–	–
COc1cc(Cc2nc(-c3ccccc3)c(-c3ccccc3)[nH]2)cc(OC)c1OC	–	–	–	–	–	> 50	> 50	–	–	–
CCCc1[nH]c(Cc2cc(OC)c(OC)c(OC)c2)nc1-c1ccccc1	–	–	–	–	–	10.9	15.9	–	–	–
COc1cc(-c2c[nH]c(C(=O)c3ccccc3)n2)cc(OC)c1OC	0.195	0.632	0.408	1.3	1.02	4.61	5.77	1.27	–	–
COc1cc(C(=O)c2nc(-c3ccc(N(C)C)cc3)c[nH]2)cc(OC)c1OC	0.096	0.118	0.12	0.263	0.141	0.2	0.162	0.129	–	–
O=C(c1ccccc1)c1nc(-c2ccccc2)c[nH]1	> 50	> 50	> 50	> 50	> 50	> 50	> 50	> 50	–	–
